# Screens: PubChem BioAssay, several laboratories
# DDE Tn6 FP inh: DD(E)-Tn6 binding inhibition, primary FP screen; Fibrin DD(E) TRITC-Tn6 fluorescence polarization displacement; inhibition, % at 8.3 µM; hit rate 0.21% among 370,000; AID 720509;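 active = inhibition above a per-campaign cutoff: mean of compounds within control limits plus 3 SD, cut at about 15% in these data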;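 also: 0% = median of all compound wells on the plate and 100% = blocking peptide control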
# Neddyl block: cullin neddylation inhibition | calls only at 25 µM | hit rate 0.58% among 360,000 | TR-FRET cullin neddylation, biochemical | AID 651699; in the data active = inhibition above about 36%
# Target sequence (P61081 whole entry, looked up): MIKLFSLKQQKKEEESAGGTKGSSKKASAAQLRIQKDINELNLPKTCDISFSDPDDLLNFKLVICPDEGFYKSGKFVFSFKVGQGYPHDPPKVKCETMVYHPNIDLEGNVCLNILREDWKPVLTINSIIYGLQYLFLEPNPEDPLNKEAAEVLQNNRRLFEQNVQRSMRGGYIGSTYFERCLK
# Target sequence (Q13564 whole entry, looked up): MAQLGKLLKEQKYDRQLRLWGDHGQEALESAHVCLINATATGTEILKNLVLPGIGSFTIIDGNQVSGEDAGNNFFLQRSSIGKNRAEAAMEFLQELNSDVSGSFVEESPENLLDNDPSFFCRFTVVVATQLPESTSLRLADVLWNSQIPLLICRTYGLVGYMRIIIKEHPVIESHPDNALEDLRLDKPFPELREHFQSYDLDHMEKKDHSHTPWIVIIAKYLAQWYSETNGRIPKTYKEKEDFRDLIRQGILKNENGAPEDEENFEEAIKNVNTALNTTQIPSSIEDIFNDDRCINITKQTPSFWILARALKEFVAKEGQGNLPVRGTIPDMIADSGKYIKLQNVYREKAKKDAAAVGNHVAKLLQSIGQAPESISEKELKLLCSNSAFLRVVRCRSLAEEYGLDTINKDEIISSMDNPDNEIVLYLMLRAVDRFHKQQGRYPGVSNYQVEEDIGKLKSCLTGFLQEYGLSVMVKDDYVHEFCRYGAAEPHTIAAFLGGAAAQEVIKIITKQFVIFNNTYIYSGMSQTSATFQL
# DDE Tn7 FP inh: DD(E)-Tn7 binding inhibition, primary FP screen. hit rate 0.13% among 370,000. AID 720508. FP displacement of FITC-Tn7 peptide from fibrin DD(E); 0% = median of compound wells per plate. inhibition, % at 8.3 µM;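 active = inhibition above the mean of compounds falling within the control limits plus 3 SD of them, cut at about 14% in these data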;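 also: 0% = plate median of compound wells and 100% = 10 µM Aha-Tn7 peptide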
#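 Measure: % inhibition scaled between sample-field median and high-control FP; Test system: human fibrin DD(E); Quantity: 2 µM final DD(E) protein; Doses: one dose, 8.3 µM nominal; Schedule: compound with protein 10 min, then 3 h after probe, room temperature; Detection: fluorescence polarization; Medium: Tris buffer with calcium and detergent, pH 7.8.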
# SKN-1 inh: blocks SKN-1 activity in C. elegans; inhibition, % at 21.8 µM; C. elegans VP596 Pgst-4::GFP/RFP ratio, acrylamide-induced, 24 h; hit rate 0.49% among 360,000;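 active = interference check ratio from 0.5 to 1.5 plus GFP to RFP signal ratio inhibition reaching or exceeding a fixed threshold, cut at about 30% in these data, passing the limit was not always enough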
# proKLK7 act: proKLK7 (human) activation, primary screen; P49862; purified proKLK7, EDANS-DABCYL substrate fluorescence; 100% is mature enzyme control, 0% vehicle; activation, % at 7 µM; hit rate 0.9% among 370,000;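 active = activation above the mean of all tested compounds plus 3 SD, computed per campaign excluding outliers beyond control limits, cut at about 13% in these data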
# MT1-MMP act inh: inhibitors of human MT1-MMP activation | HT1080 RFP-PRO-GFP cells, GFP/RFP ratio fluorescence, overnight; percent of plate control window, DMSO zero | hit rate 0.061% among 360,000 | AID 651647 | GFP/RFP ratio change, % at 20 µM;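 active = GFP/RFP ratio change of at least 30% with cell ATP level not reduced by more than half and red fluorescence within 50% of control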
#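 Assay system – RFP-PRO-GFP reporter HT1080 cells · Compound dosing – single dose of 20 µM compound, 1% DMSO final · Incubation – overnight compound exposure at 37 °C · Measure – GFP/RFP fluorescence ratio · Benchmarks – DMSO wells and RFP-L50D-GFP cells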
# Neddyl conf: cullin neddylation inhibition, confirmation. shares compounds with Neddyl block. TR-FRET cullin neddylation biochemical assay. calls only at 25 µM. hit rate 13% among 1,800; in the data active = inhibition above about 40%;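 also: neddylation substrate is the cullin 1 ring ligase complex with SKP2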
# * marks the source's active call; other numbers are inactive results; i = inactive; . = no result shown; + = active, no number. Only some compounds are listed: those with a hit (about 2.2% of all), similar ones and a draw of the others.
SMILES,DDE Tn6 FP inh,Neddyl block,DDE Tn7 FP inh,SKN-1 inh,proKLK7 act,MT1-MMP act inh,Neddyl conf
O=C(Nc1ccc2c(c1)C(=O)NC2=O)c1ccccc1,10.7,.,0.8,-3.9,-132.0,1.0,.
COc1ccccc1OCC(=O)Nc1cccc(-c2nnc(-c3ccco3)o2)c1,-5.2,i,-9.9,4.2,0.1,8.2,.
Cc1ccc(-c2c(C(=O)N/N=C/c3c[nH]c4ccccc34)nnn2-c2nonc2N)cc1,0.7,+,-1.6,-4.6,-2.0,-8.2,i
Cc1cccc(S(=O)(=O)C(C#N)c2nc3ccccc3nc2N2CC(C)OC(C)C2)c1 (stereo unspecified),-2.8,+,-3.5,-10.8,-19.8,-14.5,i
COc1ccc(/C(C)=N/NC(=O)c2cc(-c3cccnc3)nc3ccccc23)cc1,-2.0,i,-4.9,4.2,0.0,1.3,.
O=c1cc(-c2ccccc2Cl)oc2cccc(O)c12,-0.4,i,-2.1,-1.1,-0.2,-1.5,.
Cc1cc(C)nc(N/C(=N/S(=O)(=O)Cc2ccccc2)Nc2ccccc2)n1,-5.6,i,0.7,-3.6,0.0,-4.8,.
COC(=O)CSc1nc2cc(C)cc(C)c2cc1C#N,-0.8,i,0.7,37.3*,-0.1,-32.9,.
CCc1nc(N2CCN(Cc3ccc4c(c3)OCO4)CC2)c2oc3ccccc3c2n1,-3.3,+,-1.4,14.8,-0.8,-9.1,i
CCCc1c(C(=O)N/N=C/c2c(OC)ccc3ccccc23)nnn1-c1nonc1N,6.5,+,-5.3,3.7,0.2,2.7,i
CSc1ccccc1OCc1cc(C(=O)N2CCC[C@H]2C(N)=O)no1,-5.5,i,2.7,-1.5,-0.3,-1.0,.
S=C(Nc1ccccc1)Nc1nc2ccccc2n1CCOc1ccccc1,-2.9,i,-1.8,41.0*,-4.4,9.4,.
N/C(=N\N=C\c1ccco1)SC1CC(=O)N(c2ccccc2)C1=O (stereo unspecified),3.4,i,3.5,2.4,-0.1,3.7,.
CCN1/C(=C/c2ccc3cccc(C)c3[n+]2CC)Sc2ccccc21,-2.7,i,-26.2,49.2*,-0.3,-222.3,.
NC(=O)c1cnn2c(-c3cccc(C(F)(F)F)c3)ccnc12,3.5,+,-5.8,-9.1,6.0,2.4,i
Cc1ccc(-n2c(O)c(/C=N/NC(=O)C3COc4ccccc4O3)c3ccccc3c2=O)cc1 (stereo unspecified),4.0,+,2.9,-3.4,-2.2,-2.7,i
COc1ccc(C2CC(c3ccc(OC)cc3)n3nc(NC(=O)c4ccco4)nc3N2)cc1 (stereo unspecified),2.2,+,3.7,13.4,-6.0,2.4,i
COc1ccc(N(CC(=O)NC(C)c2ccccc2)S(=O)(=O)c2c(C)noc2C)cc1 (stereo unspecified),0.9,i,-3.6,8.4,0.5,0.7,.
O=C(NC1CCN(C(=S)Nc2ccc(F)cc2)CC1)c1ccco1,2.3,i,-0.7,-1.9,0.5,-1.0,.
CCOc1ccccc1NC(=O)Cn1cnc2c(cnn2-c2ccc(C)c(C)c2)c1=O,1.8,i,2.0,-16.4,0.2,0.2,.
COc1ccc(C(=O)Nc2sc3c(c2C(=O)O)CC(C)(C)OC3)cc1,-7.0,+,3.2,-7.8,-0.1,-5.1,+
Cc1oc2c(C)c3oc(=O)c(CCC(=O)NCCCn4ccnc4)c(C)c3cc2c1C,-10.1,.,-9.8,6.1,-0.6,-0.7,.
O=C(Nc1ccc(OC(F)(F)F)cc1)Nc1c(-c2ccc(F)cc2)nc2ncccn12,-6.0,.,1.9,.,-2.8,.,.
COc1ccc(C(=O)N/N=C/c2sc(N3CCOCC3)nc2-c2ccccc2)cc1OC,3.4,+,2.5,3.3,-1.2,4.7,i
COc1ccccc1N1CCN(C(c2cccs2)C(C)NC(=O)c2ccco2)CC1 (stereo unspecified),0.8,i,-4.6,5.0,0.4,-1.5,.
SMILES,DDE Tn6 FP inh,Neddyl block,DDE Tn7 FP inh,SKN-1 inh,proKLK7 act,MT1-MMP act inh,Neddyl conf
CCCn1cnc2c(c1=O)c1nc3ccccc3nc1n2CCc1ccccc1,-1.8,+,1.1,11.2,0.1,-0.9,i
COc1ccc(CNC(=O)CN2C(=O)NC3(CCCc4sccc43)C2=O)cc1OC (stereo unspecified),4.3,i,6.0,0.7,-0.2,1.6,.
O=C(NN1C(=O)c2ccccc2NC1c1ccoc1)c1ccccc1 (stereo unspecified),0.5,.,-3.6,0.3,4.1,-1.0,.
O=C(Nc1ccccc1F)c1cc(-c2ccco2)nc2ccccc12,0.5,+,-5.2,12.5,-10.0,-1.9,.
O=C(NCc1cccnc1)C(=O)NCC(c1ccco1)N1CCOCC1 (stereo unspecified),-6.0,i,2.4,-3.6,-0.8,-0.4,.
NC(=S)N/N=C/c1ccc2c(c1)OCCO2,-1.7,i,-5.5,-2.7,-0.4,1.1,.
CC1CCN(CCCNC(=O)CCc2nnc3n(CCc4ccccc4)c(=O)c4ccccc4n23)CC1,1.2,i,-1.2,-5.6,0.0,-3.5,.
NS(=O)(=O)c1cc2c(cc1Cl)NC(C1CC3C=CC1C3)NS2(=O)=O (stereo unspecified),1.5,i,-0.1,-14.6,0.4,0.8,.
CCOCC(=O)Nc1cc(-c2cn3cccnc3n2)ccc1C,.,.,.,0.6,.,0.4,.
CC(=O)CCc1c(C)c2cccc(C)c2[nH]c1=O,1.1,i,2.5,-2.2,0.6,0.7,.
Cc1cc(C)n2nc(-c3cnn(C)c3C(F)(F)F)cc2n1,0.9,+,4.5,5.1,-0.8,12.2,+
COC(=O)C1=C(N)Oc2cc(C)n(C)c(=O)c2C1c1ccc(Cl)c(Cl)c1 (stereo unspecified),-2.9,i,2.7,13.2,0.3,5.6,.
CCCCNC(=O)c1cc2c(C)cc(C)cc2[nH]1,1.2,+,1.3,15.7,0.8,-1.9,i
Cc1cc(C)n2nc3ccccc3c2n1,4.1,+,-6.0,2.2,-0.2,1.8,i
Cc1nnn(-c2nonc2N)c1C(=O)N/N=C/c1cccc2ccccc12,0.2,+,6.5,-2.4,-0.2,3.6,i
COc1ccccc1N(CC(=O)NCCSC(C)(C)C)S(C)(=O)=O,4.8,i,2.3,6.7,0.3,0.2,.
Cc1cc(/C=N/NC(=O)c2cccc(N(C)C)c2)c(C)n1-c1cc(C(=O)O)cc(C(=O)O)c1,.,+,.,-4.3,.,-1.3,.
